The text below walks through data of ChEMBL document CHEMBL4354825, “Design and Synthesis of Basic Selective Estrogen Receptor Degraders for Endocrine Therapy Resistant Breast Cancer” (J Med Chem, 2019).

What is called Cmax is the highest concentration seen after dosing. The term AUC denotes the area under the concentration-time curve, a measure of exposure. The low end stands for less exposure, the high end for more exposure. By MRT is commonly meant a mean duration of stay, worked out from the concentration-time curve.

Activity calls are given as the source filed them. No cut-off for these calls is given here.

Series [1] can be described thus: Antiproliferative activity against human MCF7:WS8 cells assessed as reduction in cell viability incubated for 5 days by Hoechst 33258 dye based assay relative to control. It counts as functional. The settings on record: MCF7:WS8, 120 h. The procedure, abridged: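 Cells were seeded at 5000 per well; MCF7:WS8 had been estrogen-stripped for 2 days first. Compounds were serially diluted in DMSO, with 0.01% DMSO as vehicle. The medium was removed on day 5 (MCF7:WS8) or day 7 (MCF7:5C), and cells were lysed by freezing at −80 °C overnight. DNA was measured by Hoechst 33258 fluorescence. Maximum efficacy was normalized to vehicle (0%) and no cells (100%); at least three biological replicates.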

Series [2] has as its target T1, Estrogen receptor (Homo sapiens, UniProt P03372).
T1 sequence (P03372 whole entry): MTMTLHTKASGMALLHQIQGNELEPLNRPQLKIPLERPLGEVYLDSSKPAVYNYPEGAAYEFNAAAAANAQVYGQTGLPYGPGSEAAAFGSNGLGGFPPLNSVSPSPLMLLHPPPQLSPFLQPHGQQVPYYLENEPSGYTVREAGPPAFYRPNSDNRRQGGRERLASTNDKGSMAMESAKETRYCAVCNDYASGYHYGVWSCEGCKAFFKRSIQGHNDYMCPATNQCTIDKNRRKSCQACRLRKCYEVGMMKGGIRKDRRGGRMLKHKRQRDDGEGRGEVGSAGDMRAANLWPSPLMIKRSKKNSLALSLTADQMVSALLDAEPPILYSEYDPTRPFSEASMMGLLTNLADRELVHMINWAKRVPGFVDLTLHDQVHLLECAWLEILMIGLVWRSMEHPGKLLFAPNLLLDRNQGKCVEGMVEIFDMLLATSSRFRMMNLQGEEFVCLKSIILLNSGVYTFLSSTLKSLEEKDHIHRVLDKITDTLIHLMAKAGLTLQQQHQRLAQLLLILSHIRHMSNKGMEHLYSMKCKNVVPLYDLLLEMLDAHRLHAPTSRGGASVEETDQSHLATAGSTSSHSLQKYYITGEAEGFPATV
Kind of series: Inhibition of ERalpha in human MCF7:WS8 cells assessed as increase in degradation of ERalpha incubated for 24 hrs by In-Cell Western assay. It counts as cell-based. The procedure, abridged:
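MCF7:WS8 cells were estrogen-stripped for 2 days and plated at 2.5 × 10^4 per well. ERα was detected by in-cell western (H10 antibody), with signal normalized to CellTag 700.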

Series [3] deals with T1, Estrogen receptor. The experiment in a line: Antagonist activity at ERalpha in human MCF7:WS8 cells incubated for 18 hrs by dual luciferase reporter gene assay relative to control. It counts as cell-based. An outline of the steps: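 MCF7:WS8 cells were estrogen-deprived for 3 days (phenol red-free RPMI, stripped FBS), then plated and grown 24 h. They were co-transfected for 6 h with a 3×vitellogenin ERE-firefly luciferase plasmid and a pRL-TK Renilla plasmid. Compounds were given in competition with 1 nM E2 for 18 h, then dual luciferase was read.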

The subject of a further series is Rattus norvegicus. Kind of series: Induction of uterotrophic activity in Sprague-Dawley rat assessed as increase in uterine weight at 10 mg/kg, po administered for 3 days and measured after 24 hrs of last dosing by hematoxylin eosin staining based imaging analysis. Type of series: functional, organism-based. An outline of the steps:
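Female Sprague-Dawley rats were dosed from day 19 of age once daily for 3 days: 10 mg/kg p.o. in 2% Tween 80/0.5% methylcellulose. EE2 (0.1 mg/kg p.o., peanut oil) was the positive control. Uteri were excised and weighed 24 h after the last dose; one half was fixed in 4% paraformaldehyde for H&E histology.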

Another series concerns MCF7:TAM1. Kind of series: Antitumor activity against human MCF7:TAM1 cells xenografted in athymic nude mouse assessed as tumor regression at 100 mg/kg, po measured after 4 weeks. It counts as functional, organism-based. An outline of the steps:
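MCF7:TAM1 cells were implanted into mammary fat pads of ovariectomized 4–6-week-old athymic nude mice carrying subcutaneous E2 silastic capsules (1.0 cm). Dosing was 100 mg/kg/day p.o. in 10% HPCD/PEG-400 (9:1). Tumor area was measured weekly by calipers as (length/2)×(width/2)×π.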
In general terms: A xenograft is tissue or cells of one species grown in another, often human tumour cells in immunodeficient mice.

The nature of series [4]: AUClast/D in C57BL/6 mouse plasma at 50 mg/kg, po measured upto 24 hrs by LC-MS/MS analysis. Type of series: ADME, organism-based. The conditions noted are these: in vivo. An outline of the steps: (§1)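 Full PK run by a contract lab. Dosing was 50 mg/kg p.o. in water and 10% SBE-β-CD/PEG-400 (9:1 v/v), and 5 mg/kg i.v. Sampling at 0.25, 0.5, 1, 2, 4, 8 and 24 h (N = 5). Plasma samples were diluted in 50% acetonitrile and quantified by LC-MS/MS against standards serially diluted in 50% acetonitrile. Brain was also sampled after the oral dose.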

Series [5] can be described thus: Cmax in C57BL/6 mouse brain at 50 mg/kg, po measured upto 24 hrs by LC-MS/MS analysis. Type of series: ADME, organism-based. Set-up: dose 50 mg/kg, route oral. The settings on record: in vivo. An outline of the steps:
as §1

Series [6] in a line: AUClast in C57BL/6 mouse brain at 50 mg/kg, po measured upto 24 hrs by LC-MS/MS analysis. Type of series: ADME, organism-based. Set-up: dose 50 mg/kg, time < 24 hr, route oral. The conditions noted are these: in vivo. The procedure, abridged:
as §1

Series [7] can be described thus: Half life in C57BL/6 mouse at 5 mg/kg, iv measured upto 24 hrs by LC-MS/MS analysis. It counts as ADME, organism-based. The settings on record: in vivo. An outline of the steps: as §1
The nature of series [8]: AUClast in C57BL/6 mouse at 5 mg/kg, iv measured upto 24 hrs by LC-MS/MS analysis. It counts as ADME, organism-based. Also on record: time < 24 hr, dose 5 mg/kg, route intravenous. The settings on record: in vivo. The procedure, abridged:
as §1

A short description of series [9]: AUC (0 to infinity) in C57BL/6 mouse at 5 mg/kg, iv measured upto 24 hrs by LC-MS/MS analysis. It counts as ADME, organism-based. The conditions noted are these: in vivo. Set-up: dose 5 mg/kg, route intravenous, time infinity. An outline of the steps:
as §1

A short description of another series: cells. The conditions noted are these: Homo sapiens, MCF7:5C, 168 h, read-out: pIC50 (converted).
Series [10] can be described thus: Half life in CD-1 mouse plasma at 50 mg/kg, po measured upto 24 hrs by LC-MS/MS analysis. The settings on record: in vivo.
The nature of series [11]: MRT (0 to infinity) in CD-1 mouse plasma at 50 mg/kg, po measured upto 24 hrs by LC-MS/MS analysis. The settings on record: in vivo.
The nature of series [12]: AUC extrapolated from the last time point to infinity in CD-1 mouse at 5 mg/kg, iv measured upto 24 hrs by LC-MS/MS analysis. The settings on record: in vivo.
The nature of series [13]: AUC extrapolated from the last time point to infinity in CD-1 mouse plasma at 50 mg/kg, po measured upto 24 hrs by LC-MS/MS analysis. The conditions noted are these: in vivo.
The test system of series [14] is T47D. Kind of series: Cytotoxicity against human T47D 3D spheroid cells assessed as reduction in tumor cell viability at 10 nM incubated for 14 days by celltiter-glo 3D cell viability assay. In general terms: Cellular ATP, detected with luciferase, serves as a proxy for viable cell number.
In series [15] the test system is T47D. The experiment in a line: Cytotoxicity against human T47D 3D spheroid cells harboring Y537S mutant assessed as reduction in tumor cell viability at 10 nM incubated for 14 days by celltiter-glo 3D cell viability assay.
The test system of series [16] is T47D. The experiment in a line: Cytotoxicity against human T47D 3D spheroid cells harboring D538G mutant assessed as reduction in tumor cell viability at 10 nM incubated for 14 days by celltiter-glo 3D cell viability assay.

In the case of `Cc1cc(F)cc(C)c1C(=O)c1sc2cc(O)ccc2c1Oc1ccc(OC2CN(CCCF)C2)cc1`, the Emax in series [1] was found to be 80%. For the same compound, the IC50 at Estrogen receptor [2] was 1.02 nM; on Estrogen receptor [3], 3.1 nM; in “cells”, 0.347 nM. Also, the result with Rattus norvegicus was inactive. In addition, the result with MCF7:TAM1, in the series with T47D [14], in the series with T47D [15] and in the series with T47D [16] was Active. Besides, the AUClast/dose in series [4] came out at 33.6 ng·h/mL. In series [5], this compound returned a Cmax of 635 ng/mL. Moreover, the results for the AUClast in series [6] and in series [8] were 2106 ng·h/mL and 766 ng·h/mL, respectively. In addition, the results for the t1/2 in [7] and in series [10] were 1.68 h and 4.48 h, respectively. In addition, the AUC in [9] worked out at 778 ng·h/mL. The same compound returned an MRT in series [11] of 6.05 h. Besides, the figures for the “%AUCextra” value in series [12] and in [13] were 1.52% and 26.8%, respectively.
